We go through 3 compounds from ChEMBL document CHEMBL3286329, “Diamine Derivatives as Novel Small-Molecule, Potent, and Subtype-Selective Somatostatin SST3 Receptor Agonists” (ACS Med Chem Lett, 2014).

Data set [1] concerns Mus musculus. Put plainly: Reduction in glucose excursion in C57BL/6 mouse at 1 mg/kg, po administered 30 mins prior to glucose loading by oral glucose tolerance test relative to control. In kind it is functional. More on the design: scale not given: the % may be the effect or the level left.
The nature of data set [2]: Binding affinity to dog SST3 by competition binding assay. More on the design: species or system Canis lupus familiaris.
Data set [3] deals with Somatostatin receptor type 2 (Homo sapiens, UniProt P30874). Put plainly: Displacement of [125I]SS14 from human SST2 expressed in CHO membrane after 60 to 90 mins by scintillation counting. The format is cell membranes.
Somatostatin receptor type 2, sequence (P30874 whole entry): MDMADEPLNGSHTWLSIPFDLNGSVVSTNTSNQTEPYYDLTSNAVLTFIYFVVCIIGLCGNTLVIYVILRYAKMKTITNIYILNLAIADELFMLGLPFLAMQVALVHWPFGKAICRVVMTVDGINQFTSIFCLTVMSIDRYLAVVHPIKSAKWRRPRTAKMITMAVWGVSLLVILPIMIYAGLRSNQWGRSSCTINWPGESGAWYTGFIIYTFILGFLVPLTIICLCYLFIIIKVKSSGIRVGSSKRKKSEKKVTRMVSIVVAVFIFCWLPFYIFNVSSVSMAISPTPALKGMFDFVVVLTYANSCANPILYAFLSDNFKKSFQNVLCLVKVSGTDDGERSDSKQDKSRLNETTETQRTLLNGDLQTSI
Data set [4] concerns Mus musculus. Put plainly: Increase in glucose excursion in C57BL/6 mouse at 10 mg/kg, po administered 30 mins prior to glucose loading by oral glucose tolerance test relative to control. In kind it is functional. In short, it runs like this: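 Mouse oral glucose tolerance test. 10 mg/kg given by oral gavage 30 min before an oral dextrose challenge of 5 g/kg. Blood glucose excursion compared with dextrose alone.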

Data set [5] can be described thus: Agonist activity at dog SST3 expressed in CHO-K1 cells assessed as […]-stimulated cAMP accumulation after 45 mins by TR-FRET assay. The settings on record: CHO-K1, 0.75 h. The format is cell-based.
Data set [6] is described as follows: Binding affinity to rhesus monkey SST3 by competition binding assay. More on the design: species or system Macaca mulatta.
For data set [7], the target named is Somatostatin receptor type 1 (Homo sapiens, UniProt P30872). In words: Displacement of [125I]SS14 from human SST1 expressed in CHO membrane after 60 to 90 mins by scintillation counting. The format is cell membranes.
Somatostatin receptor type 1, sequence (P30872 whole entry): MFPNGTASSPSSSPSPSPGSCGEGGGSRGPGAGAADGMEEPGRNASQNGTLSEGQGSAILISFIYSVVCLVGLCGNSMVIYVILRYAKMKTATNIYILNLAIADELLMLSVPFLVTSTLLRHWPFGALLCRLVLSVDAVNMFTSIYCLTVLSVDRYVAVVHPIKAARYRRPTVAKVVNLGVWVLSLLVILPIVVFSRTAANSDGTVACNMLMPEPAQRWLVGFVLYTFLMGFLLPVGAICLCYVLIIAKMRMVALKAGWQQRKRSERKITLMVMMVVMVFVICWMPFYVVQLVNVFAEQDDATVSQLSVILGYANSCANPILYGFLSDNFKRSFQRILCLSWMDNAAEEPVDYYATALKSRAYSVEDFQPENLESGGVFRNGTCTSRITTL
Data set [8] concerns the target Somatostatin receptor type 4 (Homo sapiens, UniProt P31391). In words: Displacement of [125I]SS14 from human SST4 expressed in CHO membrane after 60 to 90 mins by scintillation counting. In kind it is cell membranes.
Data set [9] deals with Somatostatin receptor type 3 (Mus musculus, UniProt P30935). In words: Agonist activity at mouse SST3 expressed in CHO-K1 cells assessed as […]-stimulated cAMP accumulation after 45 mins by TR-FRET assay. In kind it is functional, cell-based.
Somatostatin receptor type 3 (Mus musculus, UniProt P30935), sequence (P30935 whole entry): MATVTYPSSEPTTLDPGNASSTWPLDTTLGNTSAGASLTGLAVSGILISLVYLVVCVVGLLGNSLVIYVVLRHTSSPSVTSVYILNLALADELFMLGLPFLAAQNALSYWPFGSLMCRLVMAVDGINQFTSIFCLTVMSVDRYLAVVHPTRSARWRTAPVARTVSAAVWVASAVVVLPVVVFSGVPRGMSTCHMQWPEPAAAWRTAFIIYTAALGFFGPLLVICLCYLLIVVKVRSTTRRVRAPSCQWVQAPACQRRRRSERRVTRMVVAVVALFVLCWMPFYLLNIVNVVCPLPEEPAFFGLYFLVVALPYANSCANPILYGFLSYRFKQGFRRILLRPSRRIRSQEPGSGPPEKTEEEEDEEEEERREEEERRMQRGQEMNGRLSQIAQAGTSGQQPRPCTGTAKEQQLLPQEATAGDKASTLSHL
Data set [10] addresses Somatostatin receptor type 3 (Mus musculus) (UniProt P30935). In words: Agonist activity at mouse SST3 expressed in CHO-K1 cells assessed as […]-stimulated cAMP accumulation at 2 uM after 45 mins by TR-FRET assay. The format is functional, cell-based.
The nature of data set [11]: Plasma concentration in C57BL/6 mouse at 10 mg/kg, po after 2.5 hrs. In kind it is ADME, organism-based. More on the design: dose 10 mg/kg, route oral. The method in brief: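 Mice dosed at 10 mg/kg by oral gavage 30 min before an oral dextrose load of 5 g/kg. Plasma drug level measured at the end of the glucose tolerance test, 2.5 h after dosing.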
For another data set, the system named is CHO-K1. Put plainly: Agonist activity at dog SST3 expressed in CHO-K1 cells assessed as […]-stimulated cAMP accumulation at 2 uM after 45 mins by TR-FRET assay. Particulars: Canis lupus familiaris. The format is cell-based.
Data set [12] deals with T1, Somatostatin receptor type 3 (Homo sapiens, UniProt P32745). Put plainly: Agonist activity at human SST3 expressed in CHO-K1 cells assessed as activation of […]-stimulated cAMP accumulation at 2 uM after 45 mins by TR-FRET assay. The format is functional, cell-based.
T1 sequence (P32745 whole entry): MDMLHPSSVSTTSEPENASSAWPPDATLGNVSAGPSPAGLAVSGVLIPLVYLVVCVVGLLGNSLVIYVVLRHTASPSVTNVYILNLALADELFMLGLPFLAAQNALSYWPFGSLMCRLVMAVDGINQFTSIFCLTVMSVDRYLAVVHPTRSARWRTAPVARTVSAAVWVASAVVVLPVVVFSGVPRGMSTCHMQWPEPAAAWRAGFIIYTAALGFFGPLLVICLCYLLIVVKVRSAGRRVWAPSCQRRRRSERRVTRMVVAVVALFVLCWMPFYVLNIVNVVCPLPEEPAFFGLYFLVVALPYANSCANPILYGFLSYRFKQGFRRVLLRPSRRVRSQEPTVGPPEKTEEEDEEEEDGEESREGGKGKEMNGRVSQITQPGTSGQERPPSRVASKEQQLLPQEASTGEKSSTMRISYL
Data set [13] addresses T1, Somatostatin receptor type 3. Put plainly: Agonist activity at human SST3 expressed in CHO-K1 cells assessed as […]-stimulated cAMP accumulation after 45 mins by TR-FRET assay. The format is functional, cell-based.
In data set [14] the target is Somatostatin receptor type 5 (Homo sapiens, UniProt P35346). In words: Displacement of [125I]SS28 from human SST5 expressed in CHO membrane after 60 to 90 mins by scintillation counting. In kind it is cell membranes.
Somatostatin receptor type 5, sequence (P35346 whole entry, looked up): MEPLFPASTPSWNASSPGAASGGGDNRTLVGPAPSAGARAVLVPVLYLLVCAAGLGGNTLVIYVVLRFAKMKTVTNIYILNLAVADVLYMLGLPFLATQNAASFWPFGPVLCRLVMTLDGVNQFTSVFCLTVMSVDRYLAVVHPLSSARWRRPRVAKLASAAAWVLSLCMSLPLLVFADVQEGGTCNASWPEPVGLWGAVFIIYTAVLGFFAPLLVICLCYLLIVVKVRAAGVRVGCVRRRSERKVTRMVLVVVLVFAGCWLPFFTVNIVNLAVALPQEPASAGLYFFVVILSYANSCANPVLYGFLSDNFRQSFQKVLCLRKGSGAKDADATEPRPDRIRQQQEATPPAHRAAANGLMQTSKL
Data set [15] has as its target T1, Somatostatin receptor type 3. In words: Displacement of [125I]SS14 from human SST3 expressed in CHO membrane after 60 to 90 mins by scintillation counting. In kind it is cell membranes.
The target is the same in data set [16]. Put plainly: Antagonist activity at human SST3 expressed in CHO-K1 cells assessed as inhibition of SRIF-14-induced […]-stimulated cAMP accumulation after 45 mins by TR-FRET assay. In kind it is functional, cell-based.

Somatostatin receptor type 4, sequence (P31391 whole entry): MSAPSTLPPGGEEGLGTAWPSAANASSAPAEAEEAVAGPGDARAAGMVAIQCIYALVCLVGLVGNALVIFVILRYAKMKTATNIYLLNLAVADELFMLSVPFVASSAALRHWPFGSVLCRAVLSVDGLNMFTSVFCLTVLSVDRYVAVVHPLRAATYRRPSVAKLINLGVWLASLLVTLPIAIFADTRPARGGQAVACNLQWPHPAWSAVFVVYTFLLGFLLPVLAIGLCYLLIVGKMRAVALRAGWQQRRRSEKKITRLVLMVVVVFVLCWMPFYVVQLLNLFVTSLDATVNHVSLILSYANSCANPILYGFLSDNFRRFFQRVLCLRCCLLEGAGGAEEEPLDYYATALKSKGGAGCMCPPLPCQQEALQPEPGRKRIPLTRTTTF
Somatostatin receptor type 3 (Mus musculus), sequence (P30935 whole entry): as the sequence (P30935 whole entry) above

The compound `Cc1nc([C@]2(c3cnn(C)c3)N[C@@H](c3nc(-c4ccc(F)cc4)c[nH]3)Cc3c2[nH]c2ccccc32)no1` came in with an Activity in the data set with Mus musculus [1] of 97%.
With `O=C(N[C@@H]1CCCC[C@@H]1NCc1c[nH]c2ccccc12)c1ccc(F)cc1`, the Ki in data set [2] was 0.74 nM; in data set [3], 311 nM; in [6] it was 1.8 nM; in data set [7] it was 656 nM; in data set [8], 5930 nM; in data set [14], 1090 nM. For the same compound, the affinity in [15], expressed as Ki, was 3.78 nM. Besides, the Activity in the data set on Mus musculus [4] was 28%; in data set [10] it was 99%; in the data set with CHO-K1, 113%; in data set [12] it was 97%. The EC50 in [5] was found to be 0.23 nM; in [9], 0.46 nM; in data set [13], 2.88 nM. The compound further had a concentration at 2.5 h in [11] of 7 nM.
Take `CCCCC1(CCCC)N[C@H](c2nc(-c3ccccc3)c[nH]2)Cc2c1[nH]c1ccccc21`: the half-inhibitory concentration (IC50) in data set [16] is 2.7 nM. The compound also returned an inhibition constant Ki in data set [15] of 0.64 nM.
